Screens (PubChem BioAssay)
LEDGF integ inh: blocks HIV-1 LEDGF/p75-dependent DNA integration; TR-FRET IN-LEDGF/p75 DNA integration, Eu/Cy5; inhibition, % at 3.7 µM; actives 0.64% (n = 370,000); AID 743269;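 active = inhibition above the screen-wide mean plus 3 SD, cut at about 13% in these data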;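 also: signal is the Cy5 over europium emission ratio at 671 and 618 nm; 0% = plate median of compound wells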
MBD2 DNA inh: inhibitors of human MBD2 binding to methylated oligonucleotide; Q9UBB5; TR-FRET; inhibition, % at 4.4 µM; actives 0.31% (n = 370,000); AID 686964; in the data active = inhibition above about 13%
Target sequence (Q9UBB5 whole entry, looked up): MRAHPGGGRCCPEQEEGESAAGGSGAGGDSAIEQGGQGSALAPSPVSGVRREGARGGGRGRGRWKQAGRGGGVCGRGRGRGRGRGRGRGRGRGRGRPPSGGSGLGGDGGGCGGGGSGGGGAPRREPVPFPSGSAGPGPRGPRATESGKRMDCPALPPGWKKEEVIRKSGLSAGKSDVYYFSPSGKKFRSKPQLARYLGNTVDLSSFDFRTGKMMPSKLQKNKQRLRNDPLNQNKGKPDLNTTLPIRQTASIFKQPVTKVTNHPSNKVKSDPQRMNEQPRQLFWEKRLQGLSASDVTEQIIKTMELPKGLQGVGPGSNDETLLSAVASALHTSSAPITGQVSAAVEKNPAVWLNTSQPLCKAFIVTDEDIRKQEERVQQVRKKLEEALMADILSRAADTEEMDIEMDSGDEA
SIAE inh: human SIAE inhibition, primary screen; SIAE FP-Rh probe binding, fluorescence polarization; inhibition, % at 9.66 µM; actives 0.69% (n = 370,000);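 active = inhibition above a cutoff: mean of compounds within the control limits plus 3 SD of those, cut at about 17% in these data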;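 also: 0% = plate median of compound wells and 100% = probe without SIAE protein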
UHRF1 binding: UHRF1 methyl-DNA binding inhibition; actives 0.75% (n = 370,000); Q96T88; inhibition, % at 4.4 µM; UHRF1 binding to methylated oligo, TR-FRET; in the data active = inhibition above about 21%;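 also: UHRF1 SRA domain binding a hemimethylated CpG hairpin DNA probe; 0% = median of test compound wells and 100% = reference inhibitor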
TDP2 inh: blocks human TDP2 phosphodiesterase activity | O95551 | recombinant TDP2, T5PNP hydrolysis, p-nitrophenol absorbance 415 nm | inhibition, % at 12.8 µM | actives 0.34% (n = 370,000) | AID 720702;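 active = inhibition above the mean of all tested compounds plus 3 SD, set per campaign, cut at about 25% in these data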;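 also: 0% = DMSO with enzyme and 100% = buffer with substrate but no TDP2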
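Assay system: Recombinant human TDP2 | Quantity: 120 nM TDP2 per well | Incubation: 2 h at 37 °C | Signal: Epi absorbance | Evaluation: Percent inhibition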
PRMT1 FP inh: blocks human protein arginine methyltransferase 1. Q99873. recombinant PRMT1, activity-based probe fluorescence polarization. actives 1.3% (n = 370,000). inhibition, % at 2.79 µM;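 active = inhibition above about 21% made by adding two undisclosed values, limit read from the data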
SIAE confirm: human SIAE inhibition, confirmation; shares compounds with SIAE inh; SIAE FP-Rh activity-based probe, fluorescence polarization; inhibition, % at 9.66 µM; actives 13% (n = 2,300); AID 1117263;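 active = mean inhibition of the replicates above the hit cutoff set in the primary screen, cut at about 17% in these data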;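 also: 0% = SIAE with DMSO and probe and 100% = probe without SIAE; inhibitors lower polarization as more probe stays unbound to SIAE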
The depositor's hits bear a star; x = no result shown. Most compounds without a hit are left out; they make up all but 3.3% or so of the library.

SMILES | LEDGF integ inh | MBD2 DNA inh | SIAE inh | UHRF1 binding | TDP2 inh | PRMT1 FP inh | SIAE confirm
COc1ccc(-c2[nH]c(-c3ccc(SC)cc3)nc2SCC(=O)Nc2nccs2)cc1 | -2.6 | 1.5 | 21.5* | 7.6 | 1.1 | 6.4 | 9.3
COc1cccc(CNS(=O)(=O)c2cc3c(cc2Br)CC(C)N3C(C)=O)c1 (stereo not drawn) | -0.8 | -4.2 | 3.9 | 1.4 | 2.2 | 1.1 | x
Nn1c(SCC(=O)N2CCCC2)nnc1-c1cccs1 | 1.2 | -1.9 | 17.4* | 0.9 | -15.2 | -0.9 | -0.6
Clc1ccc(/C=N/c2c(-c3ccco3)nc3ccccn23)cc1 | 11.5 | 2.0 | 11.6 | 3.8 | 16.2 | 14.4 | x
Cc1nc(Cl)c(N=Cc2cccc([N+](=O)[O-])c2)c(Cl)n1 | 2.0 | -4.4 | 17.7* | 0.2 | 4.4 | -6.9 | 0.2
CN1C(=O)C(c2cn(C)c3ccccc23)(c2cn(C)c3ccccc23)c2ccccc21 | -1.7 | -0.3 | -6.1 | -0.1 | 2.0 | -0.8 | x
CCOc1ccc(OCCOC(=O)CN(C)S(=O)(=O)c2ccc(NC(C)=O)cc2)cc1 | 0.6 | -2.3 | 20.1* | 0.0 | 2.6 | -4.3 | -5.2
OC(c1ccccc1)(c1ccccc1)C1CCN(CCCOc2ccc(-c3ccncc3)cc2)CC1 | 1.1 | 10.4 | -5.0 | 1.0 | 4.1 | 1.4 | x
CC(C)c1ccc(NC(=S)Nc2cccc3ccccc23)cc1 | -0.1 | 2.5 | 17.6* | -3.7 | 7.9 | -0.3 | 4.8
O=C(COc1ccccc1)NC(=S)Nc1cccc2c(O)cccc12 | 4.3 | -4.9 | 25.0* | -2.1 | 11.3 | 18.0 | 4.2
O=C(N/N=C/c1cc2c3c(c1O)CCCN3CCC2)c1ccccc1O | -5.9 | -17.2 | 43.3* | -19.5 | -2.7 | 17.0 | 36.2*
O=C(CNc1ccc(F)cc1)c1ccccc1 | -1.0 | 1.8 | 4.5 | 0.1 | 6.7 | -0.5 | x
Cc1ccc(-c2c(NC(=O)C3CC3)nc3ncccn23)cc1 | -0.1 | -1.6 | -1.2 | -2.7 | 5.8 | -2.4 | x
CCc1ccccc1NC(=O)c1onc(C)c1Cl | 2.5 | -5.7 | 32.1* | -0.7 | 7.9 | -5.4 | -2.3
Cc1cccc(NC(=O)CN2C(=O)CCSc3ccccc32)c1C | -1.6 | -3.8 | 0.1 | -0.1 | -17.2 | -3.1 | x
CC(C)(C)c1ccc(C(=O)NCC(=O)N2CCCCCC2)cc1 | -3.0 | 0.5 | 20.6* | 1.5 | -0.8 | 0.0 | -2.0
Cc1nc(SCC(=O)N(CC(C)C)C2CCS(=O)(=O)C2)c2ccccc2n1 (stereo not drawn) | 1.2 | 1.2 | 17.4* | -0.6 | 12.0 | 2.4 | -1.4
COC(=O)[C@H](C(C)C)N(Cc1cn(Cc2ccccc2)nn1)S(=O)(=O)c1ccccc1Br | 7.7 | -6.8 | 0.8 | -0.8 | -0.4 | -1.7 | x
C=CCN1C(=O)[C@H](CC(=O)N2CCN(C(=O)C3CC3)CC2)[C@@]2(C(=O)OCC)CCCC=C12 | 6.3 | -1.6 | 2.2 | -2.8 | 3.6 | -3.1 | x
CCCCCCCCN1C(=O)[C@@H](CC(=O)N2CCN(C(=O)c3ccco3)CC2)C[C@@]2(C(=O)OC)C1=C[C@H](COCc1ccccc1)O[C@@H]2C | -2.3 | 4.7 | -3.6 | 0.8 | 7.3 | -0.2 | x
CCCCOCCCNc1ncnc2c1[nH]c1ccccc12 | 5.4 | -8.4 | 17.6* | -2.9 | -7.4 | -4.2 | 4.1
N#Cc1cccc(NC(=O)CSc2sc3c(O)cc(=O)[nH]c3c2C#N)c1 | 2.9 | 2.0 | -42.1 | 2.1 | -5.0 | 18.9 | x
Cc1cc(C)c(OCC(=O)OCC(=O)N2CCN(C(=O)c3ccco3)CC2)c(C)c1 | -2.6 | 6.8 | 18.4* | 0.0 | 2.2 | 6.0 | -4.1
CC(C)Cc1nnc(NC(=O)CCNC(=O)c2ccco2)s1 | 0.5 | -6.8 | 29.4* | -1.5 | 15.1 | 1.0 | 1.4
COC(=O)[C@]12C[C@H](CC(=O)NCc3ccc(C)o3)C(=O)N(Cc3ccc4c(c3)OCO4)C1=C[C@H](C(C)C)O[C@@H]2C1CC1 | -0.5 | 4.3 | 1.6 | 1.8 | 1.7 | 3.0 | x
SMILES | LEDGF integ inh | MBD2 DNA inh | SIAE inh | UHRF1 binding | TDP2 inh | PRMT1 FP inh | SIAE confirm
COc1ccccc1OCC(=O)Nc1ccc(C(N)=O)cc1 | -1.1 | -1.3 | 18.1* | -0.7 | -5.4 | -2.5 | -2.1
CCc1c2c3n4c1CCC[C@@H]4C[C@@H]3O[Si](C(C)C)(C(C)C)OC(C)C2=O (stereo partly drawn) | -0.6 | 4.9 | 8.7 | 2.9 | 6.3 | -2.6 | x
N#Cc1ccc(/C=C2\CC3(OC(=O)C4CCCC4)CCCN2C3)cc1 (stereo not drawn) | -2.0 | 0.9 | 22.6* | -2.0 | 0.9 | -1.9 | 2.6
COc1ccc(NC(=O)n2ncc3c(C)cccc32)cc1OC | 2.9 | -7.2 | 17.4* | -5.3 | -12.2 | 0.6 | -1.7
CN(C)c1ccc(-c2csc(C(O)c3ccc(F)c(F)c3)n2)cc1 (stereo not drawn) | -1.2 | 2.5 | 17.1* | -3.2 | 2.1 | 2.0 | 2.3
COc1ccc(OC)c(/C=C2\S/C(=N/NC(=O)c3ccc4ccccc4c3)NC2=O)c1 | 2.0 | 0.2 | 18.7* | -4.9 | 4.8 | -1.0 | 9.2
CSc1nsc(/C=C/Nc2ccc(O)cc2C)c1C#N | 7.9 | -1.5 | 43.0* | -2.8 | -8.9 | 53.2* | 20.8*
CC(C)N(Cc1nc2ccccc2c(=O)[nH]1)C(=O)c1ccc(NC(=O)CSc2nnnn2C)cc1 | -1.6 | 2.5 | 17.5* | -2.3 | 7.7 | -0.8 | -3.5
Cc1ccc(SCC(=O)OCC(=O)N(CCC#N)c2ccccc2)cc1C | -3.2 | 8.3 | 29.4* | -0.9 | 9.7 | 5.4 | 4.8
CCCCCCCCN1C(=O)[C@@H](CC(=O)NCc2ccccc2)C[C@@]2(C(=O)OC)C1=C[C@H](C(C)C)O[C@@H]2C1CC1 | 3.7 | -1.8 | 3.3 | 5.3 | -5.3 | -1.9 | x
COc1ccccc1C=C1SC(=S)NC1=O | -4.8 | -4.1 | -14.4 | 0.0 | 7.4 | 7.6 | x
C=CCN(CC#Cc1ccc(C(F)(F)F)cc1)CC=C | 10.0 | 0.8 | 6.0 | -0.3 | -9.2 | -4.4 | x
COc1cccc(-c2noc(C(C)n3nc(C)c([N+](=O)[O-])c3C)n2)c1 (stereo not drawn) | 4.2 | -3.9 | 34.4* | 6.3 | -20.6 | 0.3 | -0.6
C[C@H]1C(c2ccccc2F)O[C@]2(C[C@H](O)c3c(ccc4ccccc34)O2)C[C@@H]1O (stereo partly drawn) | 2.2 | 0.5 | -8.5 | -1.6 | 1.3 | 14.6 | x
COc1cccc(CC(=O)N(Cc2ccccc2)c2ccccc2C(=O)Nc2cc(OC)ccc2OC)c1 | -2.9 | -3.9 | 3.0 | 0.3 | -11.3 | 2.1 | x
CC(C)C[C@@H]1COc2cc(N3CCSCC3)ccc2S(=O)(=O)N1C | 0.0 | 3.3 | 0.7 | -0.4 | 4.4 | -0.2 | x
C=CCSc1nnc(NC(=O)CCNC(=O)c2ccco2)s1 | -0.4 | 4.3 | 2.0 | -1.8 | -16.2 | 2.5 | x
CN(C(=O)c1cc(C(=O)N(C)c2ccccc2)cc([N+](=O)[O-])c1)c1ccccc1 | -0.6 | -5.6 | 1.2 | -1.9 | 17.4 | 2.4 | x
